Assay results pooled from the literature.
Protocols differ between the studies behind these lines.
Target: Aurora kinase A (AURKA, Homo sapiens, UniProt O14965)
One construct used (O14965 1-403): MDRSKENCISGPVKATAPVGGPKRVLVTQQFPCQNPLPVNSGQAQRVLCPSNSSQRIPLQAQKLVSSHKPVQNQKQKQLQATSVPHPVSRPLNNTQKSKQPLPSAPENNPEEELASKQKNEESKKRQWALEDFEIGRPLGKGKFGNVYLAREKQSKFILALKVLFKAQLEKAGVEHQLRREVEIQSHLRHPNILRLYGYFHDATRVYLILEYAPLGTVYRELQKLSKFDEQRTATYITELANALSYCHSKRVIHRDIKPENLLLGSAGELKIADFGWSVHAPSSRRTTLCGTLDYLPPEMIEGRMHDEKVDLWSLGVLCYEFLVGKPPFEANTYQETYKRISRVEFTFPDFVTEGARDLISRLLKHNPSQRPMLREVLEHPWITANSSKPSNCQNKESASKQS

Compound | effect on | method | concentration | remaining binding [%]
O=C(c1ccc(Nc2ncc(Cl)c(-c3ccc(Cl)s3)n2)cc1)N1CCC(N2CCCC2)CC1 | binding | competition with immobilised ligand | 1 µM | 1.9
Cc1c(NC(=O)c2cc(C(N)=O)nc3cc(F)ccc23)c(C(F)(F)F)nn1Cc1ccc(C(C)(C)C)cc1 | cell-free assay | competition with immobilised ligand | 1 µM | 100
CCN1CCN(Cc2ccc(C(=O)Nc3ccc(C)c(Oc4ccc5c(c4)CC(=O)N5)c3)cc2C(F)(F)F)CC1 | binding | competition with immobilised ligand | 1 µM | 100
O=C(NS(=O)(=O)c1ccc(NCC2CCOCC2)c([N+](=O)[O-])c1)c1ccc(N2CCN(Cc3ccc(C(F)(F)F)cc3-c3ccc(Cl)cc3)CC2)cc1Oc1cnc2[nH]ccc2c1 | cell-free assay | competition with immobilised ligand | 1 µM | 96
Nc1ncc2c(n1)-c1c([nH]c3ccc(C#CC4CC4)cc13)CCCC2 | binding | competition with immobilised ligand | 1 µM | 80
COc1ccc2cc(OCC3(C(=O)O)CN(C(=O)c4ccc(F)cc4)C3)ccc2c1 | cell-free assay | competition with immobilised ligand | 1 µM | 100
C[C@@H](c1ccc(-n2cnc3c(N)ncnc32)cc1)N1CCc2nn(C)c(Cc3ccccc3)c2C1=O | binding | competition with immobilised ligand | 0.1 µM | 73
N#Cc1ccccc1CSc1nnc2c(n1)[nH]c1ccccc12 | binding | competition with immobilised ligand | 10 µM | 100
O=C(Nc1c[nH]nc1C(=O)NC1CCNCC1)c1cc(F)cc(F)c1 | binding | competition with immobilised ligand | 1 µM | 100
COCCOc1nc(-c2ccc(Cl)nc2)nc2c1CN(C(=O)c1ncn3ccccc13)CC2 | cell-free assay | competition with immobilised ligand | 0.1 µM | 81
c1cnn2ncc(-c3ccnc(N4CCC45COC5)n3)c2c1 | binding | – | 1 µM | 90
C[C@@H]1CN(c2ccc3ncc(-c4ccc5[nH]nc(C6CC6)c5c4)n3n2)C[C@H](C)O1 | binding | competition with immobilised ligand | 50 nM | 87
O=C(NCCCN1CCOCC1)c1ccc(Nc2nccc(-c3cc4ccccc4s3)n2)cc1 | binding | competition with immobilised ligand | 1 µM | 55
O=c1nc(-c2ccccn2)sc2ccccc12 | cell-free assay | competition with immobilised ligand | 1 µM | 87
COc1ccnn2ncc(-c3ccnc(N(C)C)n3)c12 | binding | – | 1 µM | 93
C=CC(=O)N1CCC(C(=O)NCC(=O)N2CCN(c3nc(-c4cnc(N)nc4C(F)F)nc(N4CCOCC4)n3)CC2)CC1 | binding | competition with immobilised ligand | 1 µM | 96
CN(CCCC(F)(F)F)c1nccc(-c2cnn3ncccc23)n1 | binding | – | 1 µM | 90
O=C(NCCCN1CCOCC1)c1ccc(Nc2ncc(Cl)c(-c3ccc(Cl)s3)n2)cc1 | binding | competition with immobilised ligand | 1 µM | 12
Cc1cnn2ncc(-c3ccnc(N(C)C)n3)c2c1 | binding | – | 1 µM | 99
CN(C(=O)c1ccccc1)c1cc(N(C)c2ccc3c(c2)CCc2ccc(C(=O)NCCN4CCOCC4)cc2C3=O)ccc1F | cell-free assay | competition with immobilised ligand | 1 µM | 100
N[C@@H]1CCN(c2nccc(-c3cnn4ncccc34)n2)C1 | binding | – | 1 µM | 100
COc1cnc(Nc2cccc(S(N)(=O)=O)c2)nc1N1CCN(c2ccccc2)CC1 | binding | competition with immobilised ligand | 1 µM | 85
CC1CCCN1c1nccc(-c2cnn3ncccc23)n1 (centres unmarked) | binding | – | 1 µM | 87
COc1cnc(Nc2cccc(S(N)(=O)=O)c2)nc1N1CCN(c2ccccc2)C(=O)C1 | binding | competition with immobilised ligand | 1 µM | 80
FC(F)(F)c1ccc2c(c1)nc(-c1cccnc1)n2C1CC1 | cell-free assay | competition with immobilised ligand | 1 µM | 98
C[C@H]1CCN(c2nccc(-c3cnn4ncccc34)n2)C1 | binding | – | 1 µM | 91
